{"data": "Measurements pooled from the literature", "target": "cAMP-dependent protein kinase catalytic subunit alpha (PRKACA, Homo sapiens, UniProt P17612)"}
{"SMILES": "Cn1cnc(Br)c1C1=CN(c2ncnc3[nH]cnc23)CCS1", "test": "enzyme activity, inhibitor, radiometric", "conditions": "50 nM", "quantity": "inhibition", "value": "21.5%"}
{"SMILES": "Cn1c2c(Cl)c(Cl)ccc2c2cc[nH]c(=O)c21", "test": "thermal stability, DSF", "conditions": "10 µM", "quantity": "ΔTm", "value": "0.8 °C"}
{"SMILES": "CC(C)(O)[C@H]1CC[C@H](Nc2ccc3ncc(-c4cccc(C(F)(F)F)c4)n3n2)CC1", "test": "enzyme activity, inhibitor", "conditions": "1 µM", "quantity": "remaining activity", "value": "99.4%"}
{"SMILES": "Cc1ccc(C(=O)Nc2ccc(CN3CCN(C)CC3)c(C(F)(F)F)c2)cc1C#Cc1cnc2cccnn12", "test": "enzyme activity, inhibitor", "conditions": "23.5 nM", "quantity": "remaining activity", "value": "53%"}
{"SMILES": "CCN(CC)CCNC(=O)c1c(C)[nH]c(/C=C2\\C(=O)Nc3ccc(F)cc32)c1C", "test": "enzyme activity, inhibitor", "conditions": "0.3 µM", "quantity": "inhibition", "value": "11%"}
{"SMILES": "COc1cc(Nc2cnc(C#N)c(O[C@H](C)CN(C)C)n2)ncc1-c1cnn(C)c1", "test": "enzyme activity, inhibitor, radiometric", "conditions": "10 µM", "quantity": "remaining activity", "value": "78%"}
{"SMILES": "CC1(C)NC(=O)c2[nH]c3c(Cl)c(Cl)ccc3c2C1C#N (stereo not drawn)", "test": "thermal stability, DSF", "conditions": "10 µM", "quantity": "ΔTm", "value": "1 °C"}
{"SMILES": "CN1CC(Oc2cnc(C#N)cc2-c2ccn3nc(NC(=O)C4CC4)cc3c2)C1", "test": "enzyme activity, inhibitor", "conditions": "1 µM", "quantity": "inhibition", "value": "7%"}
{"SMILES": "CCN1CCC2(CC1)NC(=O)c1c(c3ccc(Cl)c(Cl)c3n1C)C2C#N (racemic)", "test": "thermal stability, DSF", "conditions": "10 µM", "quantity": "ΔTm", "value": "1.9 °C"}
{"SMILES": "FC(F)(F)Oc1cccc(-c2cnc3ccc(-c4ccncc4)nn23)c1", "test": "enzyme activity, inhibitor, radiometric", "conditions": "1 µM", "quantity": "activity vs control", "value": "95%"}
{"SMILES": "COc1ccnn2ncc(-c3ccnc(N(C)C)n3)c12", "test": "cell-free assay", "conditions": "1 µM", "quantity": "remaining signal", "value": "100%"}
{"SMILES": "CCCOc1ccc([C@H]2[C@H](C(=O)O)[C@@H](c3ccc4c(c3)OCO4)CN2CC(=O)Nc2c(CC)cccc2CC)cc1", "test": "cell-free assay, competition with immobilised ligand", "conditions": "1 µM", "quantity": "remaining binding", "value": "100%"}
{"SMILES": "CSc1nc(C)c(-c2ccnc(Nc3ccc(N4CCOCC4)cc3)c2)[nH]1", "test": "enzyme activity, inhibitor", "conditions": "10 µM", "quantity": "inhibition", "value": "5%"}
{"SMILES": "CS(=O)(=O)N1CCCC(NC(=O)[C@H](CCC2CCCCC2)NC(=O)c2ccc(CNC(=O)c3cnc4ccccn34)cc2)C1 (stereo partly drawn)", "test": "cell-free assay, competition with immobilised ligand", "conditions": "0.1 µM", "quantity": "remaining binding", "value": "100%"}
{"SMILES": "CN(c1ncccc1CNc1nc(Nc2ccc3c(c2)CC(=O)N3)ncc1C(F)(F)F)S(C)(=O)=O", "test": "enzyme activity, inhibitor", "conditions": "1 µM", "quantity": "inhibition", "value": "78.4%"}
{"SMILES": "COc1cc(/C=C/C(=O)CC(=O)/C=C/c2ccc(O)c(OC)c2)ccc1O", "test": "enzyme activity, inhibitor", "conditions": "1 µM", "quantity": "activity vs control", "value": "94%"}
{"SMILES": "CCCS(=O)(=O)Nc1ccc(F)c(C(=O)c2c[nH]c3ncc(-c4ccc(Cl)cc4)cc23)c1F", "test": "enzyme activity, inhibitor", "conditions": "1 µM", "quantity": "inhibition", "value": "< 10%"}
{"SMILES": "O=C(Nc1cnn(-c2csc(C(=O)NC3COC3)c2)c1)Nc1c(F)cccc1Cl", "test": "enzyme activity, inhibitor", "conditions": "5 µM", "quantity": "remaining activity", "value": "108%"}
{"SMILES": "CN(C)CC#Cc1ccc(OCCCc2sc(N3CCc4cccc(C(=O)Nc5nc6ccccc6s5)c4C3)nc2C(=O)O)c(F)c1", "test": "cell-free assay, competition with immobilised ligand", "conditions": "1 µM", "quantity": "remaining binding", "value": "89%"}
{"SMILES": "CN(C)C1CCN(CC#Cc2nn(C3CCCC3)c3nc(NCc4ccccc4)ncc23)C1 (stereo not drawn)", "test": "enzyme activity, inhibitor, FRET", "conditions": "0.1 µM", "quantity": "inhibition", "value": "3%"}
{"SMILES": "O=C1NC(=O)c2cc(Nc3ccc(F)cc3)c(Nc3ccc(F)cc3)cc21", "test": "cell-free assay, inhibitor", "conditions": "0.5 µM", "quantity": "remaining signal", "value": "94.5%"}
{"SMILES": "O=C(Nc1cccnn1)N1CCC(=Cc2cccc(Oc3ccc(C(F)(F)F)cn3)c2)CC1", "test": "cell-free assay, competition with immobilised ligand", "conditions": "1 µM", "quantity": "remaining binding", "value": "100%"}
{"SMILES": "Cc1ccc(Nc2nccc(N(C)c3ccc4c(C)n(C)nc4c3)n2)cc1S(N)(=O)=O", "test": "enzyme activity, inhibitor", "conditions": "0.3 µM", "quantity": "inhibition", "value": "6%"}
{"SMILES": "O=C(NS(=O)(=O)c1ccc(NCC2CCOCC2)c([N+](=O)[O-])c1)c1ccc(N2CCN(Cc3ccc(C(F)(F)F)cc3-c3ccc(Cl)cc3)CC2)cc1Oc1cnc2[nH]ccc2c1", "test": "cell-free assay, competition with immobilised ligand", "conditions": "1 µM", "quantity": "remaining binding", "value": "76%"}
{"SMILES": "Cc1cnn2ncc(-c3ccnc(N(C)C)n3)c2c1", "test": "cell-free assay", "conditions": "1 µM", "quantity": "remaining signal", "value": "100%"}
{"SMILES": "N#CCCc1ccc2c(c1)-c1[nH]c3ccc([N+](=O)[O-])cc3c1CC(=O)N2", "test": "cell-free assay", "conditions": "0.5 µM", "quantity": "remaining signal", "value": "87.6%"}
{"SMILES": "CCCCN(CCCC)C(=O)CN1C[C@H](c2cc(OC)c3c(c2)OCO3)[C@@H](C(=O)O)[C@@H]1CC(C)(C)CCC", "test": "cell-free assay, competition with immobilised ligand", "conditions": "1 µM", "quantity": "remaining binding", "value": "100%"}
{"SMILES": "Cc1ccc(NC(=O)c2ccc(C)c(C(F)(F)F)c2)cc1C#Cc1nn(C2CCC(O)CC2)c2ncnc(N)c12 (stereo not drawn)", "test": "cell-free assay, inhibitor", "conditions": "10 µM", "quantity": "remaining signal", "value": "60%"}
{"SMILES": "CNCc1ccccc1-c1csc([C@@H](C)Nc2nc(C)nc3cc(OC)c(OC)cc23)c1", "test": "cell-free assay, competition with immobilised ligand", "conditions": "1 µM", "quantity": "remaining binding", "value": "100%"}
{"SMILES": "COc1cc2ncnc(Nc3ccc(Oc4ccccc4)c(C)c3C)c2cc1OC", "test": "enzyme activity, inhibitor", "conditions": "1 µM", "quantity": "inhibition", "value": "4%"}
{"SMILES": "Nc1nc(NC2CCCCC2)sc1C(=O)c1ccccc1", "test": "enzyme activity, inhibitor", "conditions": "10 µM", "quantity": "remaining activity", "value": "97%"}
{"SMILES": "Cc1ccc(NC(=O)c2ccc(CN3CCN(C)CC3)cc2)cc1Nc1nccc(-c2cccnc2)n1", "test": "enzyme activity, inhibitor", "conditions": "0.5 µM", "quantity": "activity vs control", "value": "95.4%"}
{"SMILES": "Cn1c2c(c3ccc(Cl)c(Cl)c31)C(C#N)C(C)(C)NC2=O (stereo not drawn)", "test": "thermal stability, DSF", "conditions": "10 µM", "quantity": "ΔTm", "value": "0.4 °C"}
{"SMILES": "CN(C)CCCn1cc(C2=C(c3c[nH]c4ccccc34)C(=O)NC2=O)c2ccccc21", "test": "cell-free assay", "conditions": "0.5 µM", "quantity": "remaining signal", "value": "72%"}
{"SMILES": "FC(F)c1nc2ccccc2n1-c1nc(N2CCOCC2)nc(N2CCOCC2)n1", "test": "enzyme activity, inhibitor", "conditions": "10 µM", "quantity": "remaining activity", "value": "76%"}
{"SMILES": "CCOc1cc(-c2nncn2C)ccc1Nc1ncc2cc(C)nc(NCC(C)(C)C)c2n1", "test": "enzyme activity, inhibitor, FRET", "conditions": "1 µM", "quantity": "inhibition", "value": "< 15%"}
{"SMILES": "Cc1ccc(-n2nc(C(C)(C)C)cc2NC(=O)Nc2ccc(OCCN3CCOCC3)c3ccccc23)cc1", "test": "enzyme activity, inhibitor", "conditions": "10 µM", "quantity": "inhibition", "value": "6%"}
{"SMILES": "Cn1c2c(c3ccccc31)C(C#N)C(C)(C)NC2=O (stereo not drawn)", "test": "thermal stability, DSF", "conditions": "10 µM", "quantity": "ΔTm", "value": "0.2 °C"}
{"SMILES": "O=C(Nc1cnn(-c2csc(C(=O)NC3COC3)c2)c1)Nc1ccccc1Cl", "test": "enzyme activity, inhibitor", "conditions": "5 µM", "quantity": "remaining activity", "value": "99.8%"}
{"SMILES": "CC(C)(C)c1nc(-c2cccc(NS(=O)(=O)c3c(F)cccc3F)c2F)c(-c2ccnc(N)n2)s1", "test": "enzyme activity, inhibitor, radiometric", "conditions": "1 µM", "quantity": "remaining activity", "value": "95%"}
{"SMILES": "CC1=C(C#N)[C@@H](c2ccc3[nH]nc(C)c3c2)C(C#N)=C(c2ccc(Cl)cc2)N1", "test": "cell-free assay, competition with immobilised ligand", "conditions": "1 µM", "quantity": "remaining binding", "value": "96.7%"}
{"SMILES": "CS(=O)(=O)Nc1cccc(-c2csc(NC(=O)CSc3nc4nccnc4c(=O)n3CCc3ccccc3)n2)c1", "test": "enzyme activity, inhibitor", "conditions": "10 µM", "quantity": "inhibition", "value": "5%"}
